Assay results from ChEMBL document CHEMBL2010803, “Novel NSAID 1-acyl-4-cycloalkyl/arylsemicarbazides and 1-acyl-5-benzyloxy/hydroxy carbamoylcarbazides as potential anticancer agents and antioxidants” (Eur J Med Chem, 2012).
Activity calls are given as the source filed them. No cut-off for these calls is given here.

Columns and labels:
[1] = system: Respiratory syncytial virus; test: Antiviral activity against RSV infected in human cervix carcinoma cells assessed as inhibition of virus-induced cytopathic effect at 0.32 to 100 uM; format: functional, organism-based
How it was run: (§1)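 Confluent cell cultures were infected with 100 CCID50 of virus in the presence of test compound at 100, 40, 8, 1.6 and 0.32 μM. Cytopathic effect was scored once it was complete in untreated infected controls.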

Coxsackievirus B4 [2] = test: Antiviral activity against Coxsackievirus B4 infected in human cervix carcinoma cells assessed as inhibition of virus-induced cytopathic effect at 0.32 to 100 uM; format: functional, organism-based; how it was run: as §1
L1210 = test: Cytostatic activity against mouse L1210 cells after 2 days by coulter counter analysis; format: functional, cell-based; settings: L1210, 48 h
How it was run: (§2)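 300,000–500,000 cells/ml mixed 1:1 with compound dilutions and incubated at 37 °C for 2 days (L1210) or 3 days (CEM, HeLa). Cell number counted with a Coulter counter; HeLa trypsinized before counting.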

CCRF-CEM = test: Cytostatic activity against human CEM cells after 3 days by coulter counter analysis; format: functional, cell-based; settings: 72 h; how it was run: as §2
HeLa = test: Cytostatic activity against human HeLa cells after 3 days by coulter counter analysis; format: functional, cell-based; settings: 72 h; how it was run: as §2
HCT-116 = test: Cytostatic activity against human HCT116 cells after 72 hrs by MTT assay; format: functional, cell-based; settings: HCT-116, 72 h
How it was run: (§3)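 Monolayers in DMEM with 10% FBS, 2 mM L-glutamine and penicillin/streptomycin, 37 °C, 5% CO2. Seeded at 1–3 × 10^4 cells/ml, then compound added in tenfold dilutions (10⁻⁸–10⁻⁴ M) for 72 h. MTT read at 570 nm; percent growth taken against time-zero and untreated controls. IC50 by linear regression; quadruplicate, at least two experiments.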

MCF7 = test: Cytostatic activity against human MCF7 cells after 72 hrs by MTT assay; format: functional, cell-based; settings: MCF7, 72 h; how it was run: as §3
NCI-H460 = test: Cytostatic activity against human NCI-H460 cells after 72 hrs by MTT assay; format: functional, cell-based; settings: NCI-H460, 72 h; how it was run: as §3
Human alphaherpesvirus 1 = test: Antiviral activity against HSV1 KOS infected in human lung fibroblast assessed as inhibition of virus-induced cytopathic effect at 0.32 to 100 uM; format: functional, organism-based; how it was run: as §1
Human alphaherpesvirus 2 = test: Antiviral activity against HSV2 G infected in human lung fibroblast assessed as inhibition of virus-induced cytopathic effect at 0.32 to 100 uM; format: functional, organism-based; settings: strain G; how it was run: as §1
Vaccinia virus = test: Antiviral activity against Vaccinia virus infected in human lung fibroblast assessed as inhibition of virus-induced cytopathic effect at 0.32 to 100 uM; format: functional, organism-based; settings: Orthopoxvirus vaccinia
[3] = system: Vesicular stomatitis virus; test: Antiviral activity against VSV infected in human lung fibroblast assessed as inhibition of virus-induced cytopathic effect at 0.32 to 100 uM; format: functional, organism-based
Human respirovirus 3 = test: Antiviral activity against Parainfluenza virus 3 infected in african green monkey Vero cells assessed as inhibition of virus-induced cytopathic effect at 0.32 to 100 uM; format: functional, organism-based; how it was run: as §1
[4] = system: Mammalian orthoreovirus 1; test: Antiviral activity against Reovirus-1 infected in african green monkey Vero cells assessed as inhibition of virus-induced cytopathic effect at 0.32 to 100 uM; format: functional, organism-based; how it was run: as §1
Sindbis virus = test: Antiviral activity against Sindbis virus infected in african green monkey Vero cells assessed as inhibition of virus-induced cytopathic effect at 0.32 to 100 uM; format: functional, organism-based; how it was run: as §1
Coxsackievirus B4 [5] = test: Antiviral activity against Coxsackievirus B4 infected in african green monkey Vero cells assessed as inhibition of virus-induced cytopathic effect at 0.32 to 100 uM; format: functional, organism-based; how it was run: as §1
Punta Toro virus = test: Antiviral activity against Punta Toro virus infected in african green monkey Vero cells assessed as inhibition of virus-induced cytopathic effect at 0.32 to 100 uM; format: functional, organism-based; how it was run: as §1
[6] = system: Vesicular stomatitis virus; test: Antiviral activity against Vesicular stomatitis virus infected in human cervix carcinoma cells assessed as inhibition of virus-induced cytopathic effect at 0.32 to 100 uM; format: functional, organism-based
How it was run: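 Confluent human cervix carcinoma (HeLa) cultures received 100 CCID50 of VSV together with the compound at 100, 40, 8, 1.6 or 0.32 μM. Cytopathicity was read at the point of full CPE in infected, untreated control wells.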

Felid alphaherpesvirus 1 = test: Antiviral activity against Feline herpesvirus infected in feline CRFK cells assessed as inhibition of virus-induced cytopathic effect at 0.32 to 100 uM; format: functional, organism-based; how it was run: as §1
Feline coronavirus = test: Antiviral activity against Feline coronavirus infected in feline CRFK cells assessed as inhibition of virus-induced cytopathic effect at 0.32 to 100 uM; format: functional, organism-based; how it was run: as §1
Influenza A virus [7] = test: Antiviral activity against Influenza A virus H1N1 infected in MDCK cells assessed as inhibition of virus-induced cytopathic effect at 0.32 to 100 uM; format: functional, organism-based
How it was run: (§4)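 Confluent MDCK monolayers were infected in the presence of the compound at 100, 40, 8, 1.6 and 0.32 μM. Viral cytopathicity was scored once it was complete in untreated infected control cultures.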

Influenza A virus [8] = test: Antiviral activity against Influenza A virus H3N2 infected in MDCK cells assessed as inhibition of virus-induced cytopathic effect at 0.32 to 100 uM; format: functional, organism-based; how it was run: as §4
Influenza B virus = test: Antiviral activity against Influenza B virus infected in MDCK cells assessed as inhibition of virus-induced cytopathic effect at 0.32 to 100 uM; format: functional, organism-based; how it was run: as §4
[9] = system: Human immunodeficiency virus 1; test: Antiviral activity against HIV1 3B infected in human CEM cells assessed as inhibition of virus-induced CEM giant cell formation at 0.32 to 100 uM after 4 days; format: functional, organism-based; settings: CCRF-CEM
How it was run: (§5)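 CEM cells (~3 × 10^5 cells/cm³) exposed to 100 CCID50/ml of virus and seeded into wells holding compound dilutions. Incubated 4 days at 37 °C, then giant cell formation examined microscopically.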

[10] = system: Human immunodeficiency virus 2; test: Antiviral activity against HIV2 ROD infected in human CEM cells assessed as inhibition of virus-induced CEM giant cell formation at 0.32 to 100 uM after 4 days; format: functional, organism-based; settings: ISOLATE ROD, CCRF-CEM; how it was run: as §5
[11] = system: Radical scavenging activity; test: Antioxidant activity assessed as DPPH free radical scavenging activity at 100 uM after 20 mins by spectrophotometric analysis; format: functional
How it was run: (§6)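 0.05 mM DPPH in absolute ethanol mixed with an equal volume of compound in DMSO (final 100 μM). Shaken and left 20 or 60 min, then absorbance read at 517 nm and percent activity calculated. Three replicates, averaged.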

[12] = system: Radical scavenging activity; test: Antioxidant activity assessed as DPPH free radical scavenging activity at 100 uM after 60 mins by spectrophotometric analysis; format: functional; how it was run: as §6
[13] = Antioxidant activity assessed as inhibition of AAPH-induced linoleic acid lipid peroxidation by measuring conjugated diene hydroperoxide level; format: functional; set-up: concentration or dose not given beside the values
How it was run: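 Linoleic acid sodium salt (10 μL of 16 mM) in 0.05 M phosphate buffer pH 7.4 at 37 °C. Oxidation started under air with 50 μL of 40 mM AAPH. Conjugated diene hydroperoxide formation followed as absorbance rise at 234 nm; control contains the same DMSO level. At least triplicate.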

Glycine max = test: Inhibition of soybean LOX assessed as conversion of sodium linoleate to 13- hydroperoxylinoleic acid at 100 uM
[14] = dose or concentration not given here

Row | Compound | inhibition [1] | inhibition (Coxsackievirus B4 [2]) | IC50 (L1210) | IC50 (CCRF-CEM) | IC50 (HeLa) | IC50 (HCT-116) | IC50 (MCF7) | IC50 (NCI-H460) | inhibition (Human alphaherpesvirus 1) | inhibition (Human alphaherpesvirus 2) | inhibition (Vaccinia virus) | inhibition [3] | inhibition (Human respirovirus 3) | inhibition [4] | inhibition (Sindbis virus) | inhibition (Coxsackievirus B4 [5]) | inhibition (Punta Toro virus) | inhibition [6] | inhibition (Felid alphaherpesvirus 1) | inhibition (Feline coronavirus) | further results
1 | CC(C(=O)NNC(=O)NO)c1cccc(Cc2ccccc2)c1 (centres undefined) | inactive | inactive | 113 µM | 155 µM | 176 µM | > 100 µM | > 100 µM | > 100 µM | inactive | inactive | inactive | inactive | inactive | inactive | inactive | inactive | inactive | inactive | inactive | inactive | inhibition (Influenza A virus [7]): inactive; inhibition (Influenza A virus [8]): inactive; inhibition (Influenza B virus): inactive; inhibition [9]: inactive; inhibition [10]: inactive; Activity [11]: 36%; Activity [12]: 59%; inhibition [13, 14]: 8%; inhibition (Glycine max): 8%
2 | CC(C(=O)NNC(=O)NOCc1ccccc1)c1cccc(Oc2ccccc2)c1 (centres undefined) | inactive | inactive | 84 µM | 91 µM | 76 µM | 76 µM | 81 µM | > 100 µM | inactive | inactive | inactive | inactive | inactive | inactive | inactive | inactive | inactive | inactive | inactive | inactive | inhibition (Influenza A virus [7]): inactive; inhibition (Influenza A virus [8]): inactive; inhibition (Influenza B virus): inactive; inhibition [9]: inactive; inhibition [10]: inactive; Activity [11]: inactive; Activity [12]: inactive; inhibition [13, 14]: 8%; inhibition (Glycine max): 6%
3 | CC(C)Cc1ccc(C(C)C(=O)NNC(=O)NNC(=O)NO)cc1 (centres undefined) | inactive | inactive | > 250 µM | > 250 µM | > 250 µM | > 100 µM | > 100 µM | > 100 µM | inactive | inactive | inactive | inactive | inactive | inactive | inactive | inactive | inactive | inactive | inactive | inactive | inhibition (Influenza A virus [7]): inactive; inhibition (Influenza A virus [8]): inactive; inhibition (Influenza B virus): inactive; inhibition [9]: inactive; inhibition [10]: inactive; Activity [11]: 24%; Activity [12]: 46%; inhibition [13, 14]: 15%; inhibition (Glycine max): inactive
4 | CC(C(=O)NNC(=O)NOCc1ccccc1)c1cccc(Cc2ccccc2)c1 (centres undefined) | inactive | inactive | 79 µM | 101 µM | 78 µM | 56 µM | 41 µM | 82 µM | inactive | inactive | inactive | inactive | inactive | inactive | inactive | inactive | inactive | inactive | inactive | inactive | inhibition (Influenza A virus [7]): inactive; inhibition (Influenza A virus [8]): inactive; inhibition (Influenza B virus): inactive; inhibition [9]: inactive; inhibition [10]: inactive; Activity [11]: 3%; Activity [12]: 6%; inhibition [13]: inactive; inhibition (Glycine max): inactive
5 | CC(C)Cc1ccc(C(C)C(=O)NN)cc1 (centres undefined) | inactive | inactive | 170 µM | 147 µM | 129 µM | > 100 µM | > 100 µM | > 100 µM | inactive | inactive | inactive | inactive | inactive | inactive | inactive | inactive | inactive | inactive | inactive | inactive | inhibition (Influenza A virus [7]): inactive; inhibition (Influenza A virus [8]): inactive; inhibition (Influenza B virus): inactive; inhibition [9]: inactive; inhibition [10]: inactive; Activity [11]: inactive; Activity [12]: 1%; inhibition [13, 14]: 6%; inhibition (Glycine max): 8%
6 | CC(C)Cc1ccc(C(C)C(=O)NNC(=O)NCC2CCCCC2)cc1 (centres undefined) | inactive | inactive | 44 µM | 26 µM | 142 µM | 21 µM | 13 µM | 29 µM | inactive | inactive | inactive | inactive | inactive | inactive | inactive | inactive | inactive | inactive | inactive | inactive | inhibition (Influenza A virus [7]): inactive; inhibition (Influenza A virus [8]): inactive; inhibition (Influenza B virus): inactive; inhibition [9]: inactive; inhibition [10]: inactive; Activity [11]: 3%; Activity [12]: 6%; inhibition [13, 14]: 16%; inhibition (Glycine max): 25%
